≈ marks a conversion by molar mass, not a printed value.
Columns and labels:
[1] = Ratio of drug level in alveolar macrophages to plasma in healthy human at 400 mg, po administered as single dose after 8 hrs
Streptococcus pyogenes = assay: Antimicrobial activity against Streptococcus pyogenes; type: functional
[2] = Ratio of drug level in alveolar macrophages to plasma in healthy human at 400 mg, po administered as single dose after 6 hrs
Homo sapiens [3] = assay: Toxicity in healthy human assessed as lymphocytes count in bronchoalveolar fluid at […], po administered as single dose after 10 hrs; type: organism-based, Lung; parameters: route oral; conditions: in vivo
Summary of the method: (§1)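 Healthy Japanese male never-smokers, aged 20 to 45 years with normal BMI, got one open-label oral 400 mg suspension dose. Four subjects per time group had one fiber-optic bronchoscopic BAL at the assigned post-dose time. The first aliquot was discarded and the last three were pooled. BAL fluid was held on ice and spun at 400 × g for 5 min at 4°C. Pellet cells were counted by hemocytometer, with a differential count on a stained cytocentrifuge preparation.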

[4] = Ratio of AUC (0 to 24 hrs) in plasma of healthy human to MIC90 for Haemophilus influenzae; type: functional
[5] = Terminal-phase half-life in epithelial lining fluid of healthy human at 400 mg, po administered as single dose; conditions: read-out: beta t1/2 (converted)
[6] = Ratio of drug level in epithelial lining fluid to plasma in healthy human at 400 mg, po administered as single dose after 12 hrs
Homo sapiens [7] = assay: Toxicity in healthy human assessed as neutrophil count in bronchoalveolar fluid at […], po administered as single dose after 2 hrs; type: organism-based, Lung; parameters: route oral; conditions: in vivo
Summary of the method: as §1

[8] = Plasma concentration in healthy human at […], po after 10 hrs; type: ADME, organism-based; parameters: route oral
Summary of the method: (§2)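 Healthy nonsmoking Japanese men, 20-45 y, given one oral 400 mg suspension dose. Blood drawn at 0-72 h, spun at 1,600 × g for 10 min at 4°C, plasma kept at −20°C. Drug measured by validated LC/MS/MS, linear 0.005-5 μg/ml. Values are mean ± SD, n = 28. Cmax, Tmax and t1/2,z are model-independent; AUC0-24 by trapezoidal method.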

[9] = Drug level in alveolar macrophages of healthy human at […], po administered as single dose after 4 hrs; type: ADME, organism-based, Macrophage; parameters: route oral; conditions: read-out: Drug uptake
Summary of the method: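 One oral 400 mg suspension dose; four volunteers lavaged at each time (2-24 h). Cell pellet from the pooled 2nd-4th aspirates was counted (hemocytometer, stained cytospin differential). Drug in cell suspension measured by HPLC, divided by AM volume assuming 2.42 μl/10^6 cells. Cmax and Tmax are model-independent, based on mean concentrations at each time.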

Homo sapiens [10] = assay: Toxicity in healthy human assessed as other cellular fractions in bronchoalveolar fluid at […], po administered as single dose after 6 hrs; type: organism-based, Lung; parameters: route oral; conditions: in vivo
Summary of the method: as §1

Homo sapiens [11] = assay: Toxicity in healthy human assessed as lymphocytes count in bronchoalveolar fluid at […], po administered as single dose after 24 hrs; type: organism-based, Lung; parameters: route oral; conditions: in vivo
Summary of the method: as §1

Homo sapiens [12] = assay: Toxicity in healthy human assessed as neutrophil count in bronchoalveolar fluid at […], po administered as single dose after 8 hrs; type: organism-based, Lung; parameters: route oral; conditions: in vivo
Summary of the method: as §1

Homo sapiens [13] = assay: Toxicity in healthy human assessed as eosinophil count in bronchoalveolar fluid at 400 mg, po administered as single dose after 10 hrs; conditions: in vivo
Homo sapiens [14] = assay: Toxicity in healthy human assessed as neutrophil count in bronchoalveolar fluid at […], po administered as single dose after 12 hrs; type: organism-based, Lung; parameters: route oral; conditions: in vivo
Summary of the method: as §1

[15] = Cmax in plasma of healthy human at 400 mg, po administered as single dose
[16] = Ratio of drug level in epithelial lining fluid to plasma in healthy human at […], po administered as single dose after 4 hrs; type: ADME, organism-based; parameters: route oral
Summary of the method: (§3)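 For each subject, ELF or AM drug level after the single oral 400 mg dose is divided by the plasma level sampled at the BAL time (2-24 h). Ratios are summarized per four-subject group.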

Homo sapiens [17] = assay: Toxicity in healthy human assessed as alveolar macrophage count in bronchoalveolar fluid at 400 mg, po administered as single dose after 4 hrs; conditions: in vivo
[18] = Ratio of AUC (0 to 24 hrs) in plasma of healthy human to MIC90 for Streptococcus pneumoniae; type: functional
Homo sapiens [19] = assay: Toxicity in healthy human assessed as other cellular fractions in bronchoalveolar fluid at […], po administered as single dose after 24 hrs; type: organism-based, Lung; parameters: route oral; conditions: in vivo
Summary of the method: as §1

[20] = Plasma concentration in healthy human at […], po after 12 hrs; type: ADME, organism-based; parameters: route oral
Summary of the method: as §2

Homo sapiens [21] = assay: Toxicity in healthy human assessed as alveolar macrophage count in bronchoalveolar fluid at 400 mg, po administered as single dose after 10 hrs; conditions: in vivo
[22] = Drug level in epithelial lining fluid of healthy human at […], po administered as single dose after 12 hrs; type: ADME, organism-based; parameters: route oral; conditions: read-out: Drug uptake
Summary of the method: (§4)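 Four healthy male volunteers per BAL time (2-24 h) after one oral 400 mg suspension dose. Single bronchoscopic lavage; first aliquot discarded, next three pooled. Supernatant separated at 400 × g, 5 min, 4°C, and drug assayed by LC/MS/MS. ELF level = CBAL × urea plasma/urea BAL, with urea corrected for blood contamination via RBC ratio. PK parameters are model-independent, based on the mean concentration at each time.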

Homo sapiens [23] = assay: Toxicity in healthy human assessed as other cellular fractions in bronchoalveolar fluid at […], po administered as single dose after 12 hrs; type: organism-based, Lung; parameters: route oral; conditions: in vivo
Summary of the method: as §1

[24] = Ratio of drug level in epithelial lining fluid to plasma in healthy human at […] administered as single dose after 2 hrs; type: ADME, organism-based; parameters: route oral; conditions: po
Summary of the method: as §3

[25] = Ratio of drug level in alveolar macrophages to plasma in healthy human at 400 mg, po administered as single dose after 12 hrs
Homo sapiens [26] = assay: Toxicity in healthy human assessed as eosinophil count in bronchoalveolar fluid at 400 mg, po administered as single dose after 24 hrs; conditions: in vivo
Moraxella catarrhalis = assay: Antimicrobial activity against Moraxella catarrhalis; type: functional
Staphylococcus aureus = assay: Antimicrobial activity against erythromycin-susceptible Staphylococcus aureus; type: functional
[27] = Ratio of drug level in alveolar macrophages to plasma in healthy human at 400 mg, po administered as single dose after 24 hrs
[28] = Ratio of drug level in alveolar macrophages to plasma in healthy human at 400 mg, po administered as single dose after 10 hrs
[29] = Drug level in epithelial lining fluid of healthy human at […], po administered as single dose after 4 hrs; type: ADME, organism-based; parameters: route oral; conditions: read-out: Drug uptake
Summary of the method: as §4

[30] = Cmax in epithelial lining fluid of healthy human at 400 mg, po administered as single dose
Homo sapiens [31] = assay: Toxicity in healthy human assessed as eosinophil count in bronchoalveolar fluid at 400 mg, po administered as single dose after 8 hrs; conditions: in vivo

Kp at 8 h [1]: 283 | MIC90 (Streptococcus pyogenes): ≤ 0.063 µg/mL | Kp at 6 h [2]: 183 | half-life [5]: 14.8 h | Kp at 12 h [6]: 13.8 | concentration at 10 h [8]: 429 ng/mL | concentration at 4 h [9]: 116000 ng/mL | Cmax [15]: 687 ng/mL | Kp at 4 h [16]: 24.8 | concentration at 12 h [20]: 424 ng/mL | concentration at 12 h [22]: 5800 ng/mL | Kp at 2 h [24]: 26.3 | Kp at 12 h [25]: 406 | MIC90 (Moraxella catarrhalis): 0.5 µg/mL (≈ 0.595 µM) | MIC90 (Staphylococcus aureus): 0.25 µg/mL (≈ 0.297 µM) | Kp at 24 h [27]: 232 | Kp at 10 h [28]: 260 | concentration at 4 h [29]: 13700 ng/mL | Cmax [30]: 16800 ng/mL
Compound: CC[C@H]1OC(=O)[C@H](C)C(=O)[C@H](C)[C@@H](O[C@@H]2O[C@H](C)C[C@H](N(C)C)[C@H]2O)[C@@]2(C)C[C@@H](C)/C(=N\C(C)=O)[C@H](C)[C@@H](OC/C(=N\OCc3ccc(-n4cccn4)nc3)CO2)[C@]1(C)O [MODITHROMYCIN]
Activity (Homo sapiens [3]): 13.6% | RatioAUC/MIC [4]: 1.3 | Activity (Homo sapiens [7]): 0% | Activity (Homo sapiens [10]): 0.1% | Activity (Homo sapiens [11]): 10.8% | Activity (Homo sapiens [12]): 0.1% | Activity (Homo sapiens [13]): 0.1% | Activity (Homo sapiens [14]): 0% | Activity (Homo sapiens [17]): 87.1% | RatioAUC/MIC [18]: 83.6 | Activity (Homo sapiens [19]): 0% | Activity (Homo sapiens [21]): 85.8% | Activity (Homo sapiens [23]): 0% | Activity (Homo sapiens [26]): 0% | Activity (Homo sapiens [31]): 0.3%

Reference: ChEMBL document CHEMBL1240362, “Intrapulmonary pharmacokinetics of S-013420, a novel bicyclolide antibacterial, in healthy Japanese subjects” (Antimicrob Agents Chemother, 2010)
